Assay results: ChEMBL document CHEMBL1158537, “Antibacterial activities of aminoglycoside antibiotics-derived cationic amphiphiles. Polyol-modified neomycin B-, kanamycin A-, amikacin-, and neamine-based amphiphiles with potent broad spectrum antibacterial activity” (2010)
Converted amounts (≈) assume the structure as drawn.

Key:
[1] = tested on: Stenotrophomonas maltophilia; test: Antibacterial activity against Stenotrophomonas maltophilia CAN-ICU 62585 after 24 hrs by macrobroth dilution method; format: functional; settings: CAN-ICU 62585, 24 h
How it was run: (§1)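 Broth macrodilution was run following CLSI methodology against ATCC reference strains and clinical isolates from the Canadian Intensive Care Unit (CAN-ICU) study, with Gram-positive and Gram-negative organisms tested. The value is the minimum inhibitory concentration, reported in μg/mL.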

[2] = tested on: Streptococcus pneumoniae; test: Antibacterial activity against Streptococcus pneumoniae ATCC 49619 after 24 hrs by macrobroth dilution method; format: functional; settings: ATCC 49619, 24 h; how it was run: as §1
[3] = tested on: Staphylococcus epidermidis; test: Antibacterial activity against methicillin-resistant Staphylococcus epidermidis ATCC 14990 after 24 hrs by macrobroth dilution method; format: functional; settings: ATCC 14990, 24 h
[4] = tested on: Escherichia coli; test: Antibacterial activity against Escherichia coli ATCC 25922 after 24 hrs by macrobroth dilution method; format: functional; settings: ATCC 25922, 24 h
How it was run: (§2)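 Reference strains from the American Type Culture Collection were tested by broth macrodilution following CLSI methodology. The read-out was the minimum inhibitory concentration, reported in μg/mL. The same method was used for the Gram-positive and Gram-negative organisms.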

[5] = tested on: Escherichia coli; test: Antibacterial activity against Escherichia coli CAN-ICU 63074 after 24 hrs by macrobroth dilution method; format: functional; settings: CAN-ICU 63074, 24 h; how it was run: as §1
[6] = tested on: Staphylococcus epidermidis; test: Antibacterial activity against Staphylococcus epidermidis […] after 24 hrs by macrobroth dilution method; format: functional; how it was run: as §1
[7] = tested on: Klebsiella pneumoniae; test: Antibacterial activity against Klebsiella pneumoniae ATCC 13883 after 24 hrs by macrobroth dilution method; settings: ATCC 13883, 24 h
[8] = tested on: Pseudomonas aeruginosa; test: Antibacterial activity against Pseudomonas aeruginosa ATCC 27853 after 24 hrs by macrobroth dilution method; format: functional; settings: ATCC 27853, 24 h; how it was run: as §1
[9] = tested on: Escherichia coli; test: Antibacterial activity against gentamicin-resistant Escherichia coli ATCC 6174 after 24 hrs by macrobroth dilution method; format: functional; settings: ATCC 6174, 24 h; how it was run: as §2
[10] = tested on: Acinetobacter baumannii; test: Antibacterial activity against Acinetobacter baumannii CAN-ICU 63169 after 24 hrs by macrobroth dilution method; format: functional; settings: CAN-ICU 63169, 24 h; how it was run: as §1
[11] = tested on: Staphylococcus aureus; test: Antibacterial activity against Staphylococcus aureus ATCC 29213 after 24 hrs by macrobroth dilution method; format: functional; settings: ATCC 29213, 24 h; how it was run: as §2
[12] = tested on: Pseudomonas aeruginosa; test: Antibacterial activity against Pseudomonas aeruginosa CAN-ICU 62308 after 24 hrs by macrobroth dilution method; format: functional; settings: CAN-ICU 62308, 24 h; how it was run: as §1
[13] = tested on: Staphylococcus aureus; test: Antibacterial activity against methicillin-resistant Staphylococcus aureus ATCC 33592 after 24 hrs by macrobroth dilution method; format: functional; settings: ATCC 33592, 24 h; how it was run: as §2

In the case of `CN(C)c1ccc(NC(=O)OC[C@H]2O[C@H](O[C@@H]3[C@@H](OC(=O)Nc4ccc(N(C)C)cc4)[C@H](O[C@H]4O[C@H](CN)[C@@H](OC(=O)Nc5ccc(N(C)C)cc5)[C@H](OC(=O)Nc5ccc(N(C)C)cc5)[C@H]4OC(=O)Nc4ccc(N(C)C)cc4)[C@@H](N)C[C@H]3N)[C@H](OC(=O)Nc3ccc(N(C)C)cc3)[C@@H](N)[C@@H]2OC(=O)Nc2ccc(N(C)C)cc2)cc1.O=C(O)C(F)(F)F`, the MIC [1] is reported as > 256 µg/mL, the MIC [2] is reported as > 256 µg/mL and the MIC [3] is reported as 32 µg/mL. The MIC [4] was 256 µg/mL, the MIC [5] was 256 µg/mL and the MIC [6] was 16 µg/mL. For the same compound, the MIC [7] was > 256 µg/mL, the MIC [8] was > 256 µg/mL and the MIC [9] was 256 µg/mL. The MIC [10] was > 256 µg/mL, the MIC [11] was 16 µg/mL and the MIC [12] was 256 µg/mL. The MIC [13] was 32 µg/mL.
With `NCC[C@H](O)C(=O)N[C@@H]1C[C@H](N)[C@@H](O[C@H]2O[C@H](CN)[C@@H](O)[C@H](O)[C@H]2O)[C@H](O)[C@H]1O[C@H]1O[C@H](CO)[C@@H](O)[C@H](N)[C@H]1O` [AMIKACIN] the MIC [1] was > 512 µg/mL, the MIC [2] was 8 µg/mL (≈ 13.7 µM) and the MIC [3] was 2 µg/mL (≈ 3.42 µM). The MIC [4] was 4 µg/mL (≈ 6.83 µM), the MIC [5] was 32 µg/mL (≈ 54.6 µM) and the MIC [6] was 1 µg/mL (≈ 1.71 µM). It also gave an MIC [7] of 0.5 µg/mL (≈ 0.854 µM), an MIC [8] of 4 µg/mL (≈ 6.83 µM) and an MIC [9] of 2 µg/mL (≈ 3.42 µM). For the same compound, the MIC [10] was 128 µg/mL (≈ 219 µM), the MIC [11] was 4 µg/mL (≈ 6.83 µM) and the MIC [12] was 128 µg/mL (≈ 219 µM). The MIC [13] was 8 µg/mL (≈ 13.7 µM).
In the case of `NC[C@H]1O[C@H](O[C@H]2[C@H](OC(=O)Nc3ccccc3)[C@@H](O[C@H]3O[C@H](COC(=O)Nc4ccccc4)[C@@H](OC(=O)Nc4ccccc4)[C@H](N)[C@H]3OC(=O)Nc3ccccc3)[C@H](N)C[C@@H]2N)[C@H](OC(=O)Nc2ccccc2)[C@@H](OC(=O)Nc2ccccc2)[C@@H]1OC(=O)Nc1ccccc1.O=C(O)C(F)(F)F`, the MIC [1] is reported as > 256 µg/mL, the MIC [2] is reported as 64 µg/mL and the MIC [3] is reported as 8 µg/mL. The MIC [4] was > 256 µg/mL, the MIC [5] was > 256 µg/mL and the MIC [6] was 4 µg/mL. The MIC [7] was > 256 µg/mL, the MIC [8] was > 256 µg/mL and the MIC [9] was > 256 µg/mL. For the same compound, the MIC [10] was > 256 µg/mL, the MIC [11] was 32 µg/mL and the MIC [12] was > 256 µg/mL. It also gave an MIC [13] of 32 µg/mL.
With `NC[C@H]1O[C@H](O[C@H]2[C@H](OC(=O)Nc3ccccc3)[C@@H](OC(=O)Nc3ccccc3)[C@H](N)C[C@@H]2N)[C@H](N)[C@@H](OC(=O)Nc2ccccc2)[C@@H]1OC(=O)Nc1ccccc1.O=C(O)C(F)(F)F` the MIC [1] was 64 µg/mL, the MIC [2] was > 256 µg/mL and the MIC [3] was 8 µg/mL. It also gave an MIC [4] of 32 µg/mL, an MIC [5] of 32 µg/mL and an MIC [6] of 8 µg/mL. The MIC [7] was 64 µg/mL, the MIC [8] was 128 µg/mL and the MIC [9] was 32 µg/mL. The MIC [10] was 256 µg/mL, the MIC [11] was 16 µg/mL and the MIC [12] was 128 µg/mL. For the same compound, the MIC [13] was 16 µg/mL.
Work on `NC[C@@H]1O[C@H](O[C@H]2[C@@H](OCc3ccccc3)[C@H](O[C@@H]3[C@@H](OCc4ccccc4)[C@H](N)C[C@H](N)[C@H]3O[C@H]3O[C@H](CN)[C@@H](OCc4ccccc4)[C@H](OCc4ccccc4)[C@H]3N)O[C@@H]2COCc2ccccc2)[C@H](N)[C@@H](OCc2ccccc2)[C@@H]1OCc1ccccc1.O=C(O)C(F)(F)F` yielded an MIC [1] of 8 µg/mL, an MIC [2] of 16 µg/mL and an MIC [3] of 2 µg/mL. The MIC [4] was 8 µg/mL, the MIC [5] was 4 µg/mL and the MIC [6] was 2 µg/mL. It also gave an MIC [7] of 8 µg/mL, an MIC [8] of 32 µg/mL and an MIC [9] of 16 µg/mL. For the same compound, the MIC [10] was 16 µg/mL, the MIC [11] was 4 µg/mL and the MIC [12] was 64 µg/mL. It also gave an MIC [13] of 4 µg/mL.
In the case of `COC[C@H]1O[C@H](O[C@@H]2[C@@H](OC)[C@H](OC3O[C@H](CN)[C@@H](OC)[C@H](OC)[C@H]3OC)[C@@H](N)C[C@H]2N)[C@H](OC)[C@@H](N)[C@@H]1OC.O=C(O)C(F)(F)F` (stereo not given in full), the MIC [1] is reported as > 256 µg/mL, the MIC [2] is reported as > 256 µg/mL and the MIC [3] is reported as > 256 µg/mL. For the same compound, the MIC [4] was > 256 µg/mL, the MIC [5] was > 256 µg/mL and the MIC [6] was 256 µg/mL. For the same compound, the MIC [7] was > 256 µg/mL, the MIC [8] was > 256 µg/mL and the MIC [9] was > 256 µg/mL. For the same compound, the MIC [10] was > 256 µg/mL, the MIC [11] was > 256 µg/mL and the MIC [12] was > 256 µg/mL. The MIC [13] was > 256 µg/mL.
With `NC[C@@H]1O[C@H](O[C@H]2[C@@H](O)[C@H](O[C@@H]3[C@@H](O)[C@H](N)C[C@H](N)[C@H]3O[C@H]3O[C@H](CN)[C@@H](O)[C@H](O)[C@H]3N)O[C@@H]2CO)[C@H](N)[C@@H](O)[C@@H]1O` [FRAMYCETIN] the MIC [1] was > 512 µg/mL, the MIC [2] was 32 µg/mL (≈ 52.1 µM) and the MIC [3] was 0.5 µg/mL (≈ 0.813 µM). It also gave an MIC [4] of 4 µg/mL (≈ 6.51 µM), an MIC [6] of 0.25 µg/mL (≈ 0.407 µM) and an MIC [7] of 1 µg/mL (≈ 1.63 µM). It also gave an MIC [8] of 512 µg/mL (≈ 833 µM), an MIC [9] of 8 µg/mL (≈ 13 µM) and an MIC [10] of 64 µg/mL (≈ 104 µM). The MIC [11] was 1 µg/mL (≈ 1.63 µM), the MIC [12] was 512 µg/mL (≈ 833 µM) and the MIC [13] was 256 µg/mL (≈ 416 µM).
